{
  "source": "paper PMC6542277",
  "about": "(Journal of medicinal chemistry, 2018)",
  "key": {"[1]": {"assay": "In vivo whole-body NIR fluorescence imaging", "settings": "mouse, in vivo, iv, 300 uM, 150 uL"}, "[2]": {"test_system": "OE33 cells", "assay": "Apparent dissociation constant by flow cytometry", "type": "binding, human", "settings": "from kd on OE33 cells", "summary_of_the_method": "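Labelled heterodimer serially diluted in PBS (0, 10, 25, 50, 100, 200 nM) and incubated with OE33 cells at 4°C for 1 h, then washed in cold PBS. Mean fluorescence was read by flow cytometry. kd = 1/ka came from a least-squares fit to I = (I0 + Imax·ka[X])/(I0 + ka[X]), where I0 is the no-peptide intensity and Imax the saturation intensity.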"}, "[3]": {"test_system": "OE33 cells", "assay": "Apparent association time constant by flow cytometry", "type": "binding, human", "settings": "1 μM peptide, 4°C", "summary_of_the_method": "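OE33 cells grown to ~80% confluence, detached with PBS-based dissociation buffer, then held with 1 μM labelled heterodimer at 4°C for periods of 0–60 min. Cells were centrifuged, washed in cold PBS and fixed in 4% PFA before flow cytometry. Median fluorescence was ratioed to peptide-free cells, and k was fitted to y(t) = Imax[1−exp(−kt)].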"}, "[4]": {"assay": "Stability in PBS containing 0.1% BSA", "type": "physicochemical", "settings": "0.01 mol/L PBS, pH 7.4, 37°C, HPLC at 0.5, 2, 6 and 12 hours"}, "[5]": {"assay": "Enzymatic stability in mouse serum", "type": "in vitro ADME", "settings": "30 μM in mouse serum, 37°C, at 2 hour; HPLC of supernatant after centrifugation", "summary_of_the_method": "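Samples taken at 0.5, 1.0, 1.5 and 2 h of serum incubation at 37°C were centrifuged at 14,000 rpm. 20 μL of supernatant was analysed by HPLC.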"}, "[6]": {"test_system": "OE33 human esophageal adenocarcinoma cells", "assay": "Confocal microscopy binding validation", "type": "cell-based", "summary_of_the_method": "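OE33 cells, kept in RPMI 1640 with 10% FBS and penicillin/streptomycin at 37°C, 5% CO2, grown to ~70% confluence on coverslips. Cells were blocked with 2% BSA/PBS for 30 min, given Cy5.5-labelled peptides, washed 3×, fixed in ice-cold 4% PFA for 10 min and mounted with DAPI. Confocal intensities were quantified from 3 independent images.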"}, "[7]": {"biological_target": "EGFR (Homo sapiens, UniProt P00533)", "sequence (P00533 25-1210)": "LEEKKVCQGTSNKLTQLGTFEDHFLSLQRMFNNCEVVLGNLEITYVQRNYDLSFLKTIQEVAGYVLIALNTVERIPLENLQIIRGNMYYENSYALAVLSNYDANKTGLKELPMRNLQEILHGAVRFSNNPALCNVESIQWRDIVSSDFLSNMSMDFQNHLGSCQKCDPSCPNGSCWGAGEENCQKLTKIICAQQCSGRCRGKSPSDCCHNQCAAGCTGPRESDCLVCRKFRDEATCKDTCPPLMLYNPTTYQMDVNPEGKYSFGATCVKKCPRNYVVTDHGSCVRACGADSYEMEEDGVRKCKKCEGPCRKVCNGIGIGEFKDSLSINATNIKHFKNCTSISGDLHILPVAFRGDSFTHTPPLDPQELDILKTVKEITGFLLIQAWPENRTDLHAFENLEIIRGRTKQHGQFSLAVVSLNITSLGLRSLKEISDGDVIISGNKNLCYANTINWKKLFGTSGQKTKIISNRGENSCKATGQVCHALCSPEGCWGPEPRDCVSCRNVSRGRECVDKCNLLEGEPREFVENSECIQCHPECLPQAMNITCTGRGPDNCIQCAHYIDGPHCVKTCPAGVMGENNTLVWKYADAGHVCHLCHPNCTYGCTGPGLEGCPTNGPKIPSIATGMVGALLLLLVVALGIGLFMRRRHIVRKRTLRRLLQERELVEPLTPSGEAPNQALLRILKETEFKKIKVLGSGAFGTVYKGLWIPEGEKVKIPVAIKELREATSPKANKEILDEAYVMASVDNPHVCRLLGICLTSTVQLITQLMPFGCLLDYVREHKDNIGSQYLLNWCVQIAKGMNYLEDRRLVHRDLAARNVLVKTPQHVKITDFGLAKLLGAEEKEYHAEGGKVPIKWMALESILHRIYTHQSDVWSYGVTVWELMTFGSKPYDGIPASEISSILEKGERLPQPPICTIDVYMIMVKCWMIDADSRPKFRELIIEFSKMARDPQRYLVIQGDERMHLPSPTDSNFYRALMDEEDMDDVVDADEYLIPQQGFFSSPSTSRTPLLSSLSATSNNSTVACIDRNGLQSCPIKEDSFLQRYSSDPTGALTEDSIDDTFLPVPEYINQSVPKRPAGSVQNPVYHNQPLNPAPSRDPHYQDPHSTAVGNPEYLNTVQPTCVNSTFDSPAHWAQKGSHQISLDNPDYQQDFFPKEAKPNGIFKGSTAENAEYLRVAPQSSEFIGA", "assay": "siRNA knockdown of EGFR, confocal binding", "type": "cell-based", "settings": "confocal microscopy; mean of 5 cells from 3 images; P=3.6×10^−4"}, "[8]": {"biological_target": "ErbB2 (Homo sapiens, UniProt P04626)", "sequence (P04626 23-1255)": "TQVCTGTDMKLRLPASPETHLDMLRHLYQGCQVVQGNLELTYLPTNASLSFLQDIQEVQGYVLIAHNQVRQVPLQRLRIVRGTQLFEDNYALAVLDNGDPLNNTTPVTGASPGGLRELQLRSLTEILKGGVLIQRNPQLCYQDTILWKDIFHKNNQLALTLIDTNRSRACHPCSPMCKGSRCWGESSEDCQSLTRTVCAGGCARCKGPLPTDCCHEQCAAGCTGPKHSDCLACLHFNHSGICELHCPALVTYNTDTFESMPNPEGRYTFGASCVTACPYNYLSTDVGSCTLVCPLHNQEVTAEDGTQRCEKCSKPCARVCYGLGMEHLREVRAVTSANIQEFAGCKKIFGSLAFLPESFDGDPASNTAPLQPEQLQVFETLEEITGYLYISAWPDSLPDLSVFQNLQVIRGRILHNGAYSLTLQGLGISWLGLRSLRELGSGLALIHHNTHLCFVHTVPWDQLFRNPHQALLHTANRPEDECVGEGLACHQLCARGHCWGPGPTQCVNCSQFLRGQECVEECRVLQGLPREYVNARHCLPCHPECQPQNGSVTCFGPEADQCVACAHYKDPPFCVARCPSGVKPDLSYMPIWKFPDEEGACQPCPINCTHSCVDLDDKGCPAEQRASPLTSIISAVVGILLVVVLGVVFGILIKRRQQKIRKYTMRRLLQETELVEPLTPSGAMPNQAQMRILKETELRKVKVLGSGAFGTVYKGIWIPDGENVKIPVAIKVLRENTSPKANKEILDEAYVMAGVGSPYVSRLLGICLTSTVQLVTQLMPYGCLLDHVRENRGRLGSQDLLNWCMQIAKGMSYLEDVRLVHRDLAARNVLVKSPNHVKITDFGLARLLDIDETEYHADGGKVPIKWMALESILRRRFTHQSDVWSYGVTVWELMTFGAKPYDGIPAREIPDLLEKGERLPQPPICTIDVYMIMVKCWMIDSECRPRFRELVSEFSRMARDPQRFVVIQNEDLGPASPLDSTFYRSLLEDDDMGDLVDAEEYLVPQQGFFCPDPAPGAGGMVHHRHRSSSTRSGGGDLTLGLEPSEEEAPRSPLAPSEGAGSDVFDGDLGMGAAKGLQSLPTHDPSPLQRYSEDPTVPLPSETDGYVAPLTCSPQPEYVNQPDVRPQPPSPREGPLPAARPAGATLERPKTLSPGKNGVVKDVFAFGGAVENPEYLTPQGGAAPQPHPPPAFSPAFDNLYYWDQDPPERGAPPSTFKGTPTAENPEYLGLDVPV", "assay": "siRNA knockdown of ErbB2, confocal binding", "type": "cell-based", "settings": "confocal microscopy; mean of 5 cells from 3 images; P=7.8×10^−3"}, "[9]": {"test_system": "SKBr3 cells", "assay": "Internalization, confocal images over time", "type": "cell-based, human"}, "[10]": {"test_system": "EGFR/ErbB2 signaling (p-EGFR, p-ErbB2, p-AKT, p-ERK) in SKBr3 cells", "assay": "Effect on cell signaling, Western blot", "type": "cell-based, human"}, "[11]": {"test_system": "OE33 xenograft tumors", "assay": "Biodistribution, ex vivo organ fluorescence", "design": "species or system mouse", "settings": "nude mice, 300 μM in 150 μL PBS, 2 hours"}, "[12]": {"assay": "Acute toxicity on histology", "type": "in vivo, mouse", "settings": "nude mice after systemic injection of 300 μM, 150 μL PBS"}, "[13]": {"test_system": "Barrett's neoplasia (HGD and EAC)", "assay": "Binding to human esophageal specimens ex vivo, confocal microscopy", "settings": "for AUC of ROC curve: human FFPE esophageal specimens ex vivo, HGD and EAC versus SQ and BE", "summary_of_the_method": "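Archived FFPE human esophagus cut at 10 μm, deparaffinized, rehydrated, then given two-step acidic plus protease antigen retrieval. Sections were blocked with protein serum for 10 min, stained with 0.5 μM heterodimer for 10 min in the dark at RT, then anti-EGFR and anti-ErbB2 antibodies with secondaries. Mean intensity came from three 20×20 μm2 epithelial boxes, avoiding saturated regions. SQ/BE/HGD/EAC groups (n = 31, 8, 23, 12) compared by unpaired t test and one-way ANOVA.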"}, "[14]": {"assay": "Hydrophilicity", "type": "physicochemical", "settings": "triethyleneglycol linker (E3); method not given"}, "[15]": {"test_system": "OE33 xenograft tumors", "assay": "In vivo whole-body NIR fluorescence imaging", "settings": "nude mice, OE33 xenograft, 300 μM in 150 μL PBS via tail vein, NIR fluorescence"}, "[16]": {"settings": "human esophageal specimens ex vivo, confocal microscopy, 0.5 μM, 10 min, RT"}},
  "note": "Where a SMILES comes first, the peptide text is derived from it. Bridges are numbered along the chain shown (N, C = ends). Roman numbers before positions name the chains, in order. [ ]: non-standard residue; d: D form. The star is where a group is joined. X1 = CN1C(=CC=CC=CC2=[N+](CCCCCC(=O)*)c3ccc4ccccc4c3C2(C)C)C(C)(C)c2c1ccc1ccccc21; AEEEA = NCCOCCOCCOCC(=O)O",
  "data": [
    {"compound": "C[C@H](NC(=O)CNC(=O)CNC(=O)CN)C(=O)NCC(=O)NCC(=O)NCC(=O)NCCCC[C@H](NC(=O)CNC(=O)CNC(=O)CNC(=O)[C@H](C)NC(=O)CNC(=O)CNC(=O)CN)C(=O)N[C@@H](CCCCNC(=O)CCCCC[N+]1=C(C=CC=CC=C2N(C)c3ccc4ccccc4c3C2(C)C)C(C)(C)c2c1ccc1ccccc21)C(N)=O", "note": "[(GGGAGGG)2KK-Cy5.5, reference compound] (I: H-GGGAGGGKK(X1)-NH2 / II: H-GGGAGGG; amide I:8-II:C)", "values": [
      {"measurement": "tissue to tissue ratio at 2 h", "setting": "[1]", "result": "1.43 ± 0.28"}
    ]},
    {"compound": "CN1C(=CC=CC=CC2=[N+](CCCCCC(=O)NCCCC[C@H](NC(=O)[C@H](CCCCNC(=O)COCCOCCOCCNC(=O)[C@H](Cc3ccccc3)NC(=O)[C@H](CCCNC(=N)N)NC(=O)[C@@H]3CCCN3C(=O)[C@H](CC(N)=O)NC(=O)[C@@H]3CCCN3C(=O)[C@H](CO)NC(=O)[C@@H](N)CCCCN)NC(=O)COCCOCCOCCNC(=O)[C@H](CCC(=O)O)NC(=O)[C@H](CCCNC(=N)N)NC(=O)[C@@H]3CCCN3C(=O)[C@H](CCCCN)NC(=O)[C@H](Cc3c[nH]cn3)NC(=O)[C@H](CCCNC(=N)N)NC(=O)[C@@H](N)CCC(N)=O)C(N)=O)c3ccc4ccccc4c3C2(C)C)C(C)(C)c2c1ccc1ccccc21", "note": "[QRH*-KSP*-E3-Cy5.5] (I: H-QRHKPRE[AEEEA]KK(X1)-NH2 / II: H-KSPNPRF[AEEEA]; amide I:9-II:C; N-terminus and C-terminus assumed)", "values": [
      {"measurement": "affinity compared with either monomer alone", "setting": "[2]", "result": 2, "unit": "fold"},
      {"measurement": "association time (printed in brackets after k)", "setting": "[3]", "result": 4.5, "unit": "min"},
      {"measurement": "degradation in PBS containing 0.1% BSA", "setting": "[4]", "result": "No noticeable degradation"},
      {"measurement": "area of new formed peak (may arise from degradation)", "setting": "[5]", "result": "about 20%"},
      {"measurement": "binding to surface of OE33 cells", "setting": "[6]; 1 μM, 30 min, 4°C", "result": "strong binding"},
      {"measurement": "fluorescence intensity compared with either monomer alone", "setting": "[6]; binding to OE33 cells", "result": 3, "unit": "fold"},
      {"measurement": "fluorescence intensity, siCL (control) versus siEGFR (knockdown) SKBr3 cells", "setting": "[7]", "result": "significantly greater intensity"},
      {"measurement": "fluorescence intensity, siCL (control) versus siErbB2 (knockdown) SKBr3 cells", "setting": "[8]", "result": "significantly greater intensity"},
      {"measurement": "time at which internalization begins", "setting": "[9]", "result": 8, "unit": "min"},
      {"measurement": "time at which internalization reaches near completion", "setting": "[9]", "result": 40, "unit": "min"},
      {"measurement": "downstream change in AKT (p-AKT) and ERK (p-ERK)", "setting": "[10]; heterodimer at 1, 5 and 20 μM", "result": "no downstream change"},
      {"measurement": "phosphorylation of EGFR (p-EGFR) or ErbB2 (p-ErbB2)", "setting": "[10]; heterodimer at 1, 5 and 20 μM", "result": "no change"},
      {"measurement": "uptake in kidney", "setting": "[11]; supports renal clearance", "result": "High uptake"},
      {"measurement": "uptake in tumor relative to muscle", "setting": "[11]; OE33 xenograft, n = 6", "result": 3, "unit": "fold"},
      {"measurement": "acute toxicity on histology (H&E)", "setting": "[12]", "result": "no evidence of acute toxicity"},
      {"measurement": "AUC of ROC curve", "setting": "[13]", "result": 0.95},
      {"measurement": "fluorescence intensity with SQ and BE", "setting": "[13]; [16]", "result": "minimal fluorescence intensity"},
      {"measurement": "fluorescence signal with HGD and EAC", "setting": "[13]; [16]", "result": "increased signal"},
      {"measurement": "hydrophilicity", "setting": "[14]", "result": "good hydrophilicity"},
      {"measurement": "tissue to tissue ratio at 2 h", "setting": "[1]", "result": "2.39 ± 0.52"},
      {"measurement": "time at which signal returns to baseline (systemic clearance)", "setting": "[15]", "result": "~ 24 hours"}
    ]},
    {"compound": "CS(=O)(=O)CCNCc1ccc(-c2ccc3ncnc(Nc4ccc(OCc5cccc(F)c5)c(Cl)c4)c3c2)o1", "note": "[lapatinib, reference compound]", "values": [
      {"measurement": "expression of p-ErbB2, p-AKT and p-ERK", "setting": "[10]; lapatinib 100 nM", "result": "reduced expression"}
    ]},
    {"compound": "EGF: endogenous ligand for EGFR, positive control", "values": [
      {"measurement": "phosphorylation of AKT (p-AKT) and ERK (p-ERK), positive control", "setting": "[10]; EGF 100 ng/mL", "result": "strong phosphorylation activity"}
    ]},
    {"compound": "KSPNPRF [KSP*-Cy5.5]", "values": [
      {"measurement": "AUC of ROC curve", "setting": "[13]", "result": 0.91}
    ]},
    {"compound": "QRHKPRE [QRH*-Cy5.5]", "values": [
      {"measurement": "AUC of ROC curve", "setting": "[13]", "result": 0.79}
    ]}
  ]
}
